What was measured:
[1] = test system: Rattus norvegicus; assay: Gastroprotective activity on stress-induced ulcers in male Wistar rats at 12.5 mg/kg upon intraperitoneal administration; type: functional
Procedure, shortened: (§1)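 Rats (160-180 g) fasted 24 h, given test compound ip in physiological saline; saline-only controls. After 1 h, restrained in net cage and immersed to xiphisternum in 21 °C water bath for 6 h, then killed and stomachs opened along greater curvature. Hemorrhagic ulceration scored 0-3; % protection = 100 − (treated total rating/saline rating)×100. Five rats per dose.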

[2] = test system: Rattus norvegicus; assay: Gastroprotective activity on stress-induced ulcers in male Wistar rats at 25 mg/kg upon intraperitoneal administration; type: functional; procedure, shortened: as §1
[3] = test system: Rattus norvegicus; assay: Gastroprotective activity on stress-induced ulcers in male Wistar rats at 50 mg/kg upon intraperitoneal administration; type: functional; procedure, shortened: as §1
[4] = test system: Rattus norvegicus; assay: Gastroprotective activity on stress-induced ulcers in male Wistar rats at 6.25 mg/kg upon intraperitoneal administration; type: functional; procedure, shortened: as §1
[5] = Lethal dose in mice upon intraperitoneal administration;Value ranges from(131.6-243.4); type: toxicity, organism-based; conditions: mouse, in vivo, ip
[6] = test system: Rattus norvegicus; assay: Gastroprotective activity on stress-induced ulcers in male Wistar rats at 6.25 mg/kg upon intraperitoneal administration;the minimum effective dose = 125 ug/kg (protection 66%); type: functional
Procedure, shortened: (§2)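 Male Wistar rats (160-180 g), food-deprived 24 h, given compound ip in physiological saline; saline-only controls. After 1 h, restrained in net cage and immersed to xiphisternum in 21 °C water for 6 h. Stomachs removed and opened along greater curvature, hemorrhagic ulceration scored 0-3. % protection = 100 − (treated total rating / saline rating)×100. Five rats per dose.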

[7] = Lethal dose in mice upon intraperitoneal administration;Value ranges from(5-9.8); type: toxicity, organism-based; conditions: mouse, in vivo, ip
[8] = test system: Rattus norvegicus; assay: Gastroprotective activity on stress-induced ulcers in male Wistar rats at the specified ip dose of 12.5 mg/kg; type: functional; conditions: route intraperitoneal; procedure, shortened: as §2

SMILES	Protection [1] [%]	Protection [2] [%]	Protection [3] [%]	Protection [4] [%]	LD50 [5] [mg/kg]	Protection [6] [%]	LD50 [7] [mg/kg]	Protection [8] [%]
NC(CC(=O)O)C(O)C(O)C(=O)[O-].[Na+] (centres undefined)	0	23	43	–	–	–	–	–
CC(=O)NC1CC(=O)OC1C(OC(C)=O)C(=O)NC(CC(C)C)C1Cc2cccc(OC(C)=O)c2C(=O)O1 (centres undefined)	0	0	16	–	–	–	–	–
CC(=O)NC1CC(=O)OC1C(OC(C)=O)C(=O)NC(CC(C)C)C1Cc2cccc(O)c2C(=O)O1 (centres undefined)	0	16	16	–	–	–	–	–
CC(C)CC(NC(=O)C(O)C(O)C(N)CC(=O)O)C(O)Cc1cccc(O)c1C(=O)[O-].[Na+] (centres undefined)	16	50	50	–	–	–	–	–
COc1cccc2c1C(=O)OC(C(CC(C)C)NC(=O)C(O)C(O)C(N)CC(=O)O)C2 (centres undefined)	66	83	83	50	–	–	–	–
CC(=O)NC1CC(=O)OC1C(O)C(=O)NC(CC(C)C)C1Cc2cccc(O)c2C(=O)O1 (centres undefined)	16	33	66	–	–	–	–	–
CC(C)C[C@H](NC(=O)[C@@H](O)[C@@H](O)[C@@H](N)CC(=O)O)[C@@H]1Cc2cccc(O)c2C(=O)O1	76	100	100	56	179	–	–	–
CC(C)CC(NC(=O)C(O)C1OC(=O)CC1N)C1Cc2cccc(O)c2C(=O)O1 (centres undefined)	76	76	83	17	–	–	–	–
CC(C)CC(NC(=O)C(O)C1C=CC(=O)O1)C1Cc2cccc(O)c2C(=O)O1 (centres undefined)	0	16	33	–	–	–	–	–
CC(C)CC(N)C1Cc2cccc(O)c2C(=O)O1.Cl (centres undefined)	16	33	33	–	–	–	–	–
CC(C)CC(NC(=O)C(O)C(O)C(N)CC(N)=O)C1Cc2cccc(O)c2C(=O)O1.Cl (centres undefined)	–	100	100	–	–	100	7	100
